In ChEMBL document CHEMBL2311528, “Synthesis of spirolactone-type diterpenoid derivatives from kaurene-type oridonin with improved antiproliferative effects and their apoptosis-inducing activity in human hepatoma Bel-7402 cells” (Eur J Med Chem, 2013):
Blank lines part the entries; values can stand above or below the molecule they belong to.

Assays:
Bel-7402 [1] = assay: Antiproliferative activity against human Bel7402 cells assessed as growth inhibition by MTT assay; format: functional, cell-based
Procedure, shortened: (§1)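 Cells treated in triplicate over a range of concentrations at 37 °C in humidified 5% CO2. At 72 h, MTT (5 mg/mL) was added for 4 h, followed by DMSO solubilisation and OD at 490 nm. IC50 is the concentration giving 50% growth inhibition, reported as mean ± S.D. of three independent experiments.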

[2] = Antiproliferative activity against human CaEs17 cells assessed as growth inhibition by MTT assay; format: functional, cell-based; procedure, shortened: as §1
MGC-803 [3] = assay: Antiproliferative activity against human MGC803 cells assessed as growth inhibition by MTT assay; format: functional, cell-based; procedure, shortened: as §1
K562 [4] = assay: Antiproliferative activity against human K562 cells assessed as growth inhibition by MTT assay; format: functional, cell-based
Procedure, shortened: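 K562 cells in log phase seeded at 5 × 10⁴ cells/mL and treated in triplicate across a 0.39–100 range. Cultures were kept at 37 °C in humidified 5% CO2. At 72 h, MTT (5 mg/mL) was added for 4 h, formazan was dissolved in DMSO, and OD was read at 490 nm. IC50 is the concentration giving 50% growth inhibition, reported as mean ± S.D. of three independent experiments.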

[5] = molecular target: Glutathione S-transferase P (Homo sapiens) (UniProt P09211); assay: Inhibition of glutathione S-transferase pi in human Bel7402 cell lysates at 40 uM using CDNB and GSH as substrates by spectrophotometry; details: Bel-7402
Bel-7402 [6] = assay: Induction of cell cycle arrest in human Bel7402 cells assessed as accumulation at G2/M phase at 1 uM incubated for 48 hrs by propidium iodide staining based flow cytometry (reference value: 4.75%); format: functional
Procedure, shortened: (§2)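 Bel-7402 seeded at 5.0 × 10³ cells/well and grown 24 h at 37 °C. Exponentially growing cells were treated for 48 h, alongside untreated and DMSO-solvent controls. Cells were then centrifuged, fixed overnight in 70% ethanol at 4 °C, and analysed by flow cytometry for phase distribution.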

Bel-7402 [7] = assay: Induction of cell cycle arrest in human Bel7402 cells assessed as accumulation at S phase at 1 uM incubated for 48 hrs by propidium iodide staining based flow cytometry (reference value: 31.89%); format: functional; procedure, shortened: as §2
Bel-7402 [8] = assay: Induction of cell cycle arrest in human Bel7402 cells assessed as accumulation at G1 phase at 1 uM incubated for 48 hrs by propidium iodide staining based flow cytometry (reference value: 63.86%); format: functional; procedure, shortened: as §2
Bel-7402 [9] = assay: Induction of cell cycle arrest in human Bel7402 cells assessed as accumulation at G2/M phase at 0.8 uM incubated for 48 hrs by propidium iodide staining based flow cytometry (reference value: 4.75%); format: functional; procedure, shortened: as §2
Bel-7402 [10] = assay: Induction of cell cycle arrest in human Bel7402 cells assessed as accumulation at S phase at 0.8 uM incubated for 48 hrs by propidium iodide staining based flow cytometry (reference value: 31.89%); format: functional; procedure, shortened: as §2
Bel-7402 [11] = assay: Induction of cell cycle arrest in human Bel7402 cells assessed as accumulation at G1 phase at 0.8 uM incubated for 48 hrs by propidium iodide staining based flow cytometry (reference value: 63.86%); format: functional; procedure, shortened: as §2
Bel-7402 [12] = assay: Induction of cell cycle arrest in human Bel7402 cells assessed as accumulation at G2/M phase at 0.6 uM incubated for 48 hrs by propidium iodide staining based flow cytometry (reference value: 4.75%); format: functional; procedure, shortened: as §2
Bel-7402 [13] = assay: Induction of cell cycle arrest in human Bel7402 cells assessed as accumulation at S phase at 0.6 uM incubated for 48 hrs by propidium iodide staining based flow cytometry (reference value: 31.89%); format: functional; procedure, shortened: as §2
Bel-7402 [14] = assay: Induction of cell cycle arrest in human Bel7402 cells assessed as accumulation at G1 phase at 0.6 uM incubated for 48 hrs by propidium iodide staining based flow cytometry (reference value: 63.86%); format: functional; procedure, shortened: as §2
Bel-7402 [15] = assay: Induction of apoptosis in human Bel7402 cells assessed as necrotic cells level at 1 uM incubated for 3 days by Annexin-V and propidium iodide double staining based flow cytometry (reference value: 0.5%); format: functional
Bel-7402 [16] = assay: Induction of apoptosis in human Bel7402 cells assessed as late apoptotic cells level at 1 uM incubated for 3 days by Annexin-V and propidium iodide double staining based flow cytometry (reference value: 2.4%); format: functional
Bel-7402 [17] = assay: Induction of apoptosis in human Bel7402 cells assessed as early apoptotic cells level at 1 uM incubated for 3 days by Annexin-V and propidium iodide double staining based flow cytometry (reference value: 4.5%); format: functional
Bel-7402 [18] = assay: Induction of apoptosis in human Bel7402 cells assessed as viable cells level at 1 uM incubated for 3 days by Annexin-V and propidium iodide double staining based flow cytometry (reference value: 92.6%); format: functional
Bel-7402 [19] = assay: Induction of apoptosis in human Bel7402 cells assessed as necrotic cells level at 0.8 uM incubated for 3 days by Annexin-V and propidium iodide double staining based flow cytometry (reference value: 0.5%); format: functional
Bel-7402 [20] = assay: Induction of apoptosis in human Bel7402 cells assessed as late apoptotic cells level at 0.8 uM incubated for 3 days by Annexin-V and propidium iodide double staining based flow cytometry (reference value: 2.4%); format: functional
Bel-7402 [21] = assay: Induction of apoptosis in human Bel7402 cells assessed as early apoptotic cells level at 0.8 uM incubated for 3 days by Annexin-V and propidium iodide double staining based flow cytometry (reference value: 4.5%); format: functional
Bel-7402 [22] = assay: Induction of apoptosis in human Bel7402 cells assessed as viable cells level at 0.8 uM incubated for 3 days by Annexin-V and propidium iodide double staining based flow cytometry (reference value: 92.6%); format: functional
Bel-7402 [23] = assay: Induction of apoptosis in human Bel7402 cells assessed as necrotic cells level at 0.6 uM incubated for 3 days by Annexin-V and propidium iodide double staining based flow cytometry (reference value: 0.5%); format: functional
Bel-7402 [24] = assay: Induction of apoptosis in human Bel7402 cells assessed as late apoptotic cells level at 0.6 uM incubated for 3 days by Annexin-V and propidium iodide double staining based flow cytometry (reference value: 2.4%); format: functional
Bel-7402 [25] = assay: Induction of apoptosis in human Bel7402 cells assessed as early apoptotic cells level at 0.6 uM incubated for 3 days by Annexin-V and propidium iodide double staining based flow cytometry (reference value: 4.5%); format: functional
Bel-7402 [26] = assay: Induction of apoptosis in human Bel7402 cells assessed as viable cells level at 0.6 uM incubated for 3 days by Annexin-V and propidium iodide double staining based flow cytometry (reference value: 92.6%); format: functional
Bel-7402 [27] = assay: Potency index, ratio of IC50 for oridonin to IC50 for test compound against human Bel7402 cells; format: functional
[28] = Potency index, ratio of IC50 for oridonin to IC50 for test compound against human CaEs17 cells; format: functional
MGC-803 [29] = assay: Potency index, ratio of IC50 for oridonin to IC50 for test compound against human MGC803 cells; format: functional
K562 [30] = assay: Potency index, ratio of IC50 for oridonin to IC50 for test compound against human K562 cells; format: functional

Glutathione S-transferase P (Homo sapiens), sequence (P09211 2-210 limits assumed): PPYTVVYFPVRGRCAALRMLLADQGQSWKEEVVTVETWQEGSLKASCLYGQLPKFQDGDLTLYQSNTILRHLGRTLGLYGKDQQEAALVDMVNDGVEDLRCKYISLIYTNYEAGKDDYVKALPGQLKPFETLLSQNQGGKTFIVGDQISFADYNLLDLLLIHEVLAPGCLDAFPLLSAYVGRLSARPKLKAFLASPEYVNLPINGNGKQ

IC50 (Bel-7402 [1]): 1510 nM
IC50 (MGC-803 [3]): 1730 nM
IC50 (K562 [4]): 870 nM
Structure (SMILES): C=C1C(=O)[C@@]23C(=O)OC[C@]4([C@@H](OC(C)=O)CCC(C)(C)[C@H]4C=O)[C@@H]2CC[C@H]1[C@H]3OC(=O)c1ccc(Cl)cc1
IC50 [2]: 1250 nM

inhibition [5]: 7.08%
IC50 (Bel-7402 [1]): 3960 nM
IC50 (MGC-803 [3]): 3470 nM
IC50 (K562 [4]): 1740 nM
Structure (SMILES): C=C1C(=O)[C@@]23C(=O)OC[C@]4([C@@H](OC(C)=O)CCC(C)(C)[C@H]4C=O)[C@@H]2CC[C@H]1[C@H]3OC(C)=O
IC50 [2]: 2800 nM

IC50 (Bel-7402 [1]): 5090 nM
IC50 (MGC-803 [3]): 5540 nM
IC50 (K562 [4]): 3150 nM
Structure (SMILES): C=C1C(=O)[C@@]23C(=O)OC[C@]4([C@@H](OC(C)=O)CCC(C)(C)[C@H]4C=O)[C@@H]2CC[C@H]1[C@H]3OC(=O)c1ccc(C(F)(F)F)cc1
IC50 [2]: 9160 nM

More lines, now with the values behind:

Structure (SMILES): C=C1C(=O)[C@@]23C(=O)OC[C@]4([C@@H](OC(C)=O)CCC(C)(C)[C@H]4C=O)[C@@H]2CC[C@H]1[C@H]3OC(=O)CCCC
IC50 (Bel-7402 [1]): 3640 nM
IC50 [2]: 2850 nM
IC50 (MGC-803 [3]): 2490 nM
IC50 (K562 [4]): 1560 nM

Structure (SMILES): CC(=O)O[C@H]1C(=O)[C@@]2(C)[C@H]([C@H](OC(=O)c3ccccc3)[C@]3(O)C[C@H](OC(=O)[C@H](O)[C@@H](NC(=O)c4ccccc4)c4ccccc4)C(C)=C1C3(C)C)[C@]1(OC(C)=O)CO[C@@H]1C[C@@H]2O [PACLITAXEL]
IC50 [2]: 430 nM

Structure (SMILES): C=C1C(=O)[C@@]23C(=O)OC[C@]4([C@@H](OC(C)=O)CCC(C)(C)[C@H]4C=O)[C@@H]2CC[C@H]1[C@H]3OC(=O)c1ccccc1Cl
Activity (Bel-7402 [6]): 92.16%
Activity (Bel-7402 [7]): 0%
Activity (Bel-7402 [8]): 7.84%
Activity (Bel-7402 [9]): 53.3%
Activity (Bel-7402 [10]): 5.28%
Activity (Bel-7402 [11]): 41.69%
Activity (Bel-7402 [12]): 23.2%
Activity (Bel-7402 [13]): 20.73%
Activity (Bel-7402 [14]): 56.07%
Activity (Bel-7402 [15]): 0.6%
Activity (Bel-7402 [16]): 12.4%
Activity (Bel-7402 [17]): 21%
Activity (Bel-7402 [18]): 66%
Activity (Bel-7402 [19]): 0.3%
Activity (Bel-7402 [20]): 9.3%
Activity (Bel-7402 [21]): 9.6%
Activity (Bel-7402 [22]): 80.9%
Activity (Bel-7402 [23]): 0.1%
Activity (Bel-7402 [24]): 3.8%
Activity (Bel-7402 [25]): 8.8%
Activity (Bel-7402 [26]): 87.2%
inhibition [5]: 0%
Ratio IC50 (Bel-7402 [27]): 5
Ratio IC50 [28]: 18
Ratio IC50 (MGC-803 [29]): 4
Ratio IC50 (K562 [30]): 12
IC50 (Bel-7402 [1]): 1390 nM
IC50 [2]: 600 nM
IC50 (MGC-803 [3]): 1280 nM
IC50 (K562 [4]): 390 nM
